In data set [1] the test system is Severe acute respiratory syndrome coronavirus 2. In words: Inhibition of SARS-CoV-2 PLpro assessed as viral PLpro-mediated deubiquitination using Ub-AMC as substrate at 30 uM preincubated for 10 mins followed by substrate addition measured for 15 mins by fluorescence plate reader assay. Summed up: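 Run like the RLRGG-AMC PLpro assay (HEPES pH 7.5 buffer, 10 min preincubation, 15 min fluorescence read), but with 80 nM PLpro and 0.5 µM Ub-AMC as substrate.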

Data set [2] shares this test system. Briefly: Inhibition of SARS-CoV-2 PLpro assessed as viral PLpro-mediated deISGylation using ISG-15-AMC as substrate at 30 uM preincubated for 10 mins followed by substrate addition measured for 15 mins by fluorescence plate reader assay. In outline:
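Run like the RLRGG-AMC PLpro assay (HEPES pH 7.5 buffer, 10 min preincubation, 15 min fluorescence read), but with 4 nM PLpro and 0.5 µM ISG15-AMC as substrate.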

The subject of data set [3] is A549. Briefly: Cytotoxicity against human A549 cells overexpressing ACE2 receptor assessed as cell viability at < 30 uM incubated for 48 hrs by Cell Titer-Glo luminescent assay. The format is toxicity, cell-based. The settings on record: a549, 48 h. In general terms: In ATP-based viability assays light output follows the ATP content of the culture.
Data set [4] concerns A549. In words: Cytotoxicity against human A549 cells overexpressing ACE2 receptor assessed as cell viability at 100 uM incubated for 48 hrs by Cell Titer-Glo luminescent assay. The note with it: a549, 48 h. The format is toxicity, cell-based.
Data set [5] in a line: Drug concentration in C57BL/6J mouse plasma at 50 mg/kg, ip measured from 0.5 to 5 hrs by analytical analysis. In kind it is ADME, organism-based. The note with it: in vivo, time 0.5-5 hrs.
Data set [6] has as its system A549. Briefly: Cytotoxicity against human A549 cells overexpressing ACE2 receptor assessed as cell viability at <10 uM incubated for 48 hrs by Cell Titer-Glo luminescent assay. In kind it is toxicity, cell-based. The settings on record: a549, 48 h.
Data set [7] in a line: Inhibition of SARS-CoV-2 PLpro using Z-RLRGG-AMC as substrate preincubated for 10 mins followed by substrate addition measured for 15 mins by fluorescence plate reader assay. The arrangement: species or system Severe acute respiratory syndrome coronavirus 2.
Data set [8] in a line: Binding affinity to […] sensor chip immobilized His-tagged SARS-CoV-2 PLpro assessed as equilibrium dissociation constant by surface plasmon resonance analysis. The arrangement: species or system Severe acute respiratory syndrome coronavirus 2. Background: Surface plasmon resonance follows binding to a sensor surface in real time, without labels.
A short description of data set [9]: Inhibition of SARS-CoV-2 PLpro. On the set-up: species or system Severe acute respiratory syndrome coronavirus 2.
The subject of data set [10] is A549. In words: Cytotoxicity against human A549 cells overexpressing ACE2 receptor assessed as cell viability at <50 uM incubated for 48 hrs by Cell Titer-Glo luminescent assay. The note with it: a549, 48 h. The format is toxicity, cell-based.

The source made the active and inactive calls. The rule behind the calls is not given here.

Take `Cc1ccc(NC2CNC2)cc1C(=O)N[C@H](C)c1cccc(-c2ccc(CN3CCCC3)s2)c1`: the inhibition entry in [1] and in data set [2] was “Active” in each case. Further, the Activity entry is “Non-Toxic” with A549 [3], “Toxic” in the data set on A549 [4] and “Non-Toxic” with A549 [6]. In data set [5], this compound returned a concentration of 12 µM.
Consider `Cc1ccc(N)cc1C(=O)N[C@H](C)c1cccc2ccccc12`, for which the inhibition entry in [1] and in data set [2] was “Active” each time.
Regarding `Cc1ccc(NC2CNC2)cc1C(=O)N[C@H](C)c1cccc(-c2cccs2)c1` (single isomer, unassigned), the inhibition result in data set [1] and in data set [2] was “Active” in each case.
Turning to `CNC(=O)C[C@@H](NC(=O)c1cc(N(C)C2CNC2)ccc1C)c1cccc2ccccc12`, the IC50 result in [7] is “Not Active”. Also, in data set [8], the Kd is above 1000 µM.
`Cc1ccc(N)cc1C(=O)N[C@H](CCO)c1cccc2ccccc12`: the IC50 in [7] (read-out: IC50) is 100 µM.
In [9], `COC(=O)/C=C/CNC(=O)CNC(=O)[C@H](CN)NC(=O)[C@H](CCc1ccc(O)cc1)NC(C)=O` displayed an IC50 of 50 µM.
As to `Cc1ccc(NC2CNC2)cc1C(=O)N[C@H](C)c1cccc(-c2ccc(CNC3CCCC3)s2)c1`, the Kd in [8] came to 0.235 µM. Besides, the inhibition result in data set [1] and in [2] was “Active” each time. Also, the values for the Activity entry with A549 [3], with A549 [4] and in the data set on A549 [10] were “Non-Toxic”, “Toxic” and “Non-Toxic”, respectively.
For the compound `COC(=O)/C=C/CNC(=O)CNC(=O)[C@H](CN)NC(=O)[C@H](CCc1nc2ccccc2s1)NC(C)=O`, in data set [9], 50 µM corresponded to half-maximal inhibition (IC50).
In the case of `Cc1ccc(NC2CNC2)cc1C(=O)N[C@H](C)c1cccc2ccccc12`, the inhibition result in data set [1] and in data set [2] was “Active” throughout.

One may read the IC50 as the concentration that gives 50% inhibition. As a reminder, the Kd is the free concentration of one partner at which half of the binding sites on the other are occupied at equilibrium, for simple one-to-one binding.

Source of the values: ChEMBL document CHEMBL5042484, “Design of SARS-CoV-2 PLpro Inhibitors for COVID-19 Antiviral Therapy Leveraging Binding Cooperativity” (J Med Chem, 2022).
